Data reported in ChEMBL document CHEMBL4433210, “Synthesis and Evaluation of Bifunctional Aminothiazoles as Antiretrovirals Targeting the HIV-1 Nucleocapsid Protein” (ACS Med Chem Lett, 2019).
The source made the active and inactive calls.

Assays:
[1] = system: Human immunodeficiency virus 1; assay: Antiviral activity against wild-type HIV1 NL4-3 infected infected in human MT2 cells assessed as reduction in intracellular RNA at 1 uM and measured after 30 hrs post infection by Alu-LTR PCR protocol based method; assay type: functional, organism-based
How it was run: (§1)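 MT-2 cells were infected with NL4-3 at MOI 0.1 and incubated with test or reference agents at 20, 5 or 1 μM. Real-time PCR measured integrated HIV-1 DNA and intracellular and extracellular genomic HIV-1 RNA at 30 h post-infection. Levels are expressed as a percentage of the no-drug control culture.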

[2] = system: Human immunodeficiency virus 1; assay: Antiviral activity against wild-type HIV1 NL4-3 infected infected in human MT2 cells assessed as reduction in extracellular RNA at 1 uM and measured after 30 hrs post infection by Alu-LTR PCR protocol based method; assay type: functional, organism-based; how it was run: as §1
[3] = system: Human immunodeficiency virus 1; assay: (§2) Antiviral activity against wild-type HIV1 NL4-3 infected in human TZM-bl cells infected with supernatants from virus-infected human HeLa P4.R5MAGI cells treated with compound for 72 hrs assessed as reduction in viral replication after 48 hrs by bright Glo-luciferase reporter gene assay; assay type: functional, organism-based; settings: Human immunodeficiency virus 1, NL4-3
[4] = Inhibition of synthesized Nucleocapsid protein (11 to 55 residues) assessed as reduction in NC-induced cTAR DNA destabilization pre-treated with cTAR and Nucleocapsid (11-55) for 15 mins followed by compound addition at 10 uM by spectroflurometry relative to control
How it was run: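 NC chaperone inhibition assay: fluorescence monitoring of NC-induced destabilization of cTAR DNA labelled with Alexa488 at the 5′ end and Dabcyl quencher at the 3′ end. Compound is tested at 10 μM.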

[5] = system: Human immunodeficiency virus 1; assay: as §2, with “against” for “against wild-type”, “11808 harboring protease L10F/K20T/V32I/L33F/I54V/G73S/I84V/L89V/L90M mutant” for “NL4-3”, “MT2” for “HeLa P4.R5MAGI”; assay type: functional, organism-based; settings: Human immunodeficiency virus 1, 11808
How it was run: (§3)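 BiCycle assay: MT-2 cells infected with a drug-resistant HIV-1 strain in the presence of compound dilutions. Virus produced in this first round is then measured by infecting TZM-bl cells. The readout is IC50.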

[6] = system: Human immunodeficiency virus 1; assay: as §2, with “against” for “against wild-type”, “12465 harboring protease M46I/I54V/Q58E/T74P/V82L/L90M mutant” for “NL4-3”, “MT2” for “HeLa P4.R5MAGI”; assay type: functional, organism-based; settings: Human immunodeficiency virus 1, 12465; how it was run: as §3
[7] = system: Human immunodeficiency virus 1; assay: Selectivity ratio of IC50 for HIV1 11808 harboring protease L10F/K20T/V32I/L33F/I54V/G73S/I84V/L89V/L90M mutant infected in human MT2 cells to IC50 for HIV1 NL4-3 infected in human MT2 cells; assay type: functional
How it was run: (§4)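 Fold change is the IC50 against the resistant strain divided by the IC50 against the wild-type NL4–3 reference. Both IC50 values come from the BiCycle assay (MT-2 infection, then TZM-bl readout of progeny virus).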

[8] = system: Human immunodeficiency virus 1; assay: as §2, with “against” for “against wild-type”, “12229 harboring non-nucleoside reverse transcriptase L100I/K103N/H221Y mutant” for “NL4-3”, “MT2” for “HeLa P4.R5MAGI”; assay type: functional, organism-based; settings: Human immunodeficiency virus 1, 12229; how it was run: as §3
[9] = system: Human immunodeficiency virus 1; assay: as §2, with “against” for “against wild-type”, “7401 harboring nucleoside reverse transcriptase M41L/E44D/D67N/T69D/M184V/L210W/T215Y mutant” for “NL4-3”, “MT2” for “HeLa P4.R5MAGI”; assay type: functional, organism-based; settings: Human immunodeficiency virus 1, 7401; how it was run: as §3
[10] = system: Human immunodeficiency virus 1; assay: as §2, with “against” for “against wild-type”, “12231 harboring non-nucleoside reverse transcriptase 103N/179F/181C mutant” for “NL4-3”, “MT2” for “HeLa P4.R5MAGI”; assay type: functional, organism-based; settings: Human immunodeficiency virus 1, 12231; how it was run: as §3
[11] = system: Human immunodeficiency virus 1; assay: Selectivity ratio of IC50 for HIV1 12231 harboring non-nucleoside reverse transcriptase 103N/179F/181C mutant infected in human MT2 cells to IC50 for HIV1 NL4-3 infected in human MT2 cells; assay type: functional; how it was run: as §4
[12] = system: Human immunodeficiency virus 1; assay: Selectivity ratio of IC50 for HIV1 7401 harboring nucleoside reverse transcriptase M41L/E44D/D67N/T69D/M184V/L210W/T215Y mutant infected in human MT2 cells to IC50 for HIV1 NL4-3 infected in human MT2 cells; assay type: functional; how it was run: as §4
[13] = system: Human immunodeficiency virus 1; assay: Selectivity ratio of IC50 for HIV1 11845 harboring integrase 140S/148H double mutant mutant infected in human MT2 cells to IC50 for HIV1 NL4-3 infected in human MT2 cells; assay type: functional; how it was run: as §4
[14] = Cytotoxicity against human PBMC cells assessed as reduction in cell viability after 7 days by MTS assay; assay type: cell-based; settings: read-out: TD50
How it was run: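 Cytotoxicity in peripheral blood mononuclear cells by MTS assay, giving TD50. Only compounds that met the BiCycle IC50 ≤ 5 μM criterion and were positive in the NC inhibition assay were tested.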

[15] = system: Human immunodeficiency virus 1; assay: Selectivity ratio of IC50 for HIV1 12229 harboring non-nucleoside reverse transcriptase L100I/K103N/H221Y mutant infected in human MT2 cells to IC50 for HIV1 NL4-3 infected in human MT2 cells; assay type: functional; how it was run: as §4
[16] = system: Human immunodeficiency virus 1; assay: Selectivity ratio of IC50 for HIV1 12465 harboring protease M46I/I54V/Q58E/T74P/V82L/L90M mutant infected in human MT2 cells to IC50 for HIV1 NL4-3 infected in human MT2 cells; assay type: functional; how it was run: as §4
[17] = system: Human immunodeficiency virus 1; assay: Antiviral activity against wild type HIV1 NL4-3 infected in human TZM-bl cells assessed as reduction in viral replication after 48 hrs by bright Glo-luciferase reporter gene assay based BiCycle assay; assay type: functional, organism-based; settings: Human immunodeficiency virus 1, NL4-3, TZM-bl
How it was run: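 BiCycle format: MT-2 cells infected with wild-type NL4-3 in the presence of compound dilutions. Virus produced in this first round was then quantified by infecting TZM-bl cells. IC50 was derived from the dose-response data.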

[18] = system: Human immunodeficiency virus 1; assay: Antiviral activity against wild-type HIV1 NL4-3 infected infected in human MT2 cells assessed as reduction in extracellular RNA at 5 uM and measured after 30 hrs post infection by Alu-LTR PCR protocol based method; assay type: functional, organism-based; how it was run: as §1
[19] = Selectivity index, ratio of TD50 for cytotoxicity aginst human PBMC cells to IC50 for antiviral activity against wild type HIV1 NL4-3 infected in human TZM-bl cells assessed as reduction in viral replication after 48 hrs by bright Glo-luciferase reporter gene assay based BiCycle assay; assay type: toxicity, cell-based; settings: read-out: Selectivity Index
How it was run: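 SI calculated as TD50 from the PBMC MTS assay divided by IC50 from the BiCycle antiviral assay (MT-2 infection followed by TZM-bl read-out).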

[20] = system: Human immunodeficiency virus 1; assay: Antiviral activity against wild-type HIV1 NL4-3 infected infected in human MT2 cells assessed as reduction in HIV1 extracellular genomic RNA level at 5 uM and measured after 30 hrs post infection by TaqMan probe based RT-PCR analysis; assay type: functional, organism-based; how it was run: as §1
[21] = system: Human immunodeficiency virus 1; assay: Antiviral activity against wild-type HIV1 NL4-3 infected infected in human MT2 cells assessed as reduction in HIV1 integrated DNA at 5 uM and measured after 30 hrs post infection by Alu-LTR PCR protocol based method; assay type: functional, organism-based; how it was run: as §1
[22] = system: Human immunodeficiency virus 1; assay: as §2, with “against” for “against wild-type”, “11845 harboring integrase 140S/148H double mutant” for “NL4-3”, “MT2” for “HeLa P4.R5MAGI”; assay type: functional, organism-based; settings: Human immunodeficiency virus 1, 11845; how it was run: as §3
[23] = system: Human immunodeficiency virus 1; assay: Selectivity ratio of IC50 for HIV1 7400 harboring nucleoside reverse transcriptase M41L/D67N/M184V/L210W/T215Y mutant infected in human MT2 cells to IC50 for HIV1 NL4-3 infected in human MT2 cells; assay type: functional; how it was run: as §4
[24] = system: Human immunodeficiency virus 1; assay: Antiviral activity against wild-type HIV1 NL4-3 infected in human TZM-bl cells treated with compound assessed as reduction in viral replication after 48 hrs by bright Glo-luciferase reporter gene assay based monocycle assay; settings: Human immunodeficiency virus 1, NL4-3
[25] = system: Human immunodeficiency virus 1; assay: Antiviral activity against wild-type HIV1 NL4-3 infected infected in human MT2 cells assessed as reduction in HIV1 intracellular genomic RNA level at 5 uM and measured after 30 hrs post infection by TaqMan probe based RT-PCR analysis; assay type: functional, organism-based; how it was run: as §1
[26] = system: Human immunodeficiency virus 1; assay: as §2, with “against” for “against wild-type”, “7400 harboring nucleoside reverse transcriptase M41L/D67N/M184V/L210W/T215Y mutant” for “NL4-3”, “MT2” for “HeLa P4.R5MAGI”; assay type: functional, organism-based; settings: Human immunodeficiency virus 1, 7400; how it was run: as §3
[27] = system: Human immunodeficiency virus 1; assay: Antiviral activity against wild-type HIV1 NL4-3 infected infected in human MT2 cells assessed as reduction in intracellular RNA at 20 uM and measured after 30 hrs post infection by Alu-LTR PCR protocol based method; assay type: functional, organism-based; how it was run: as §1
[28] = system: Human immunodeficiency virus 1; assay: Antiviral activity against wild-type HIV1 NL4-3 infected infected in human MT2 cells assessed as reduction in extracellular RNA at 20 uM and measured after 30 hrs post infection by Alu-LTR PCR protocol based method; assay type: functional, organism-based; how it was run: as §1
[29] = system: Human immunodeficiency virus 1; assay: Antiviral activity against wild-type HIV1 NL4-3 infected infected in human MT2 cells assessed as reduction in HIV1 extracellular genomic RNA level at 20 uM and measured after 30 hrs post infection by TaqMan probe based RT-PCR analysis; assay type: functional, organism-based; how it was run: as §1
[30] = system: Human immunodeficiency virus 1; assay: Antiviral activity against wild-type HIV1 NL4-3 infected infected in human MT2 cells assessed as reduction in HIV1 integrated DNA at 20 uM and measured after 30 hrs post infection by Alu-LTR PCR protocol based method; assay type: functional, organism-based; how it was run: as §1
[31] = system: Human immunodeficiency virus 1; assay: Antiviral activity against wild-type HIV1 NL4-3 infected infected in human MT2 cells assessed as reduction in HIV1 intracellular genomic RNA level at 20 uM and measured after 30 hrs post infection by TaqMan probe based RT-PCR analysis; assay type: functional, organism-based; how it was run: as §1

| SMILES | inhibition [4] | IC50 [5] | IC50 [6] | Ratio IC50 [7] | IC50 [8] | IC50 [9] | IC50 [10] | Ratio IC50 [11] | Ratio IC50 [12] | Ratio IC50 [13] | CC50 at 168 h [14] | Ratio IC50 [15] | Ratio IC50 [16] | IC50 [17] | selectivity ratio at 48 h [19] | IC50 [22] | Ratio IC50 [23] | IC50 [24] | IC50 [26] | also measured |
| --- | --- | --- | --- | --- | --- | --- | --- | --- | --- | --- | --- | --- | --- | --- | --- | --- | --- | --- | --- | --- |
| CC(C)CN(C[C@@H](O)[C@H](Cc1ccccc1)NC(=O)O[C@H]1CO[C@H]2OCC[C@H]21)S(=O)(=O)c1ccc(N)cc1 |  |  |  |  |  |  |  |  |  |  |  |  |  |  |  |  |  |  |  | Activity [1]: inactive; Activity [2]: Active |
| Nc1nc(-c2ccccc2OCc2ccc(C(=O)O)cc2)cs1 | 6% |  |  |  |  |  |  |  |  |  |  |  |  |  |  |  |  |  |  | IC50 [3]: 95000 nM |
| Nc1nc(CCOC(=O)c2ccc(COc3ccccc3-c3csc(N)n3)cc2)cs1.O=C(O)C(F)(F)F.O=C(O)C(F)(F)F | 18% | 1100 nM | 400 nM | 3.6 | 300 nM | 500 nM | 700 nM | 2.2 | 1.5 | 2.3 | 16000 nM | 1 | 1.2 | 300 nM | 53 | 700 nM | 0.4 | 1200 nM | 100 nM | Activity [18]: Active; Activity [20]: Active; Activity [21]: inactive; Activity [25]: Active |
| Nc1nc(-c2ccc(OCc3cccc(C(=O)NCCNC(=O)c4ccc(COc5ccc(Cl)cc5-c5csc(N)n5)cc4)c3)cc2)cs1.O=C(O)C(F)(F)F.O=C(O)C(F)(F)F | 20% | 600 nM | 1600 nM | 0.7 | 1000 nM | 1400 nM | 6000 nM | 7.5 | 1.8 | 2.7 | > 50000 nM | 1.2 | 2 | 800 nM | > 63 | 2200 nM | 0.9 | > 50000 nM | 700 nM | Activity [27]: inactive; Activity [28]: Active; Activity [29]: inactive; Activity [30]: inactive; Activity [31]: inactive |
